The results in this text go back to ChEMBL document CHEMBL1152918, “Simplexins A-I, eunicellin-based diterpenoids from the soft coral Klyxum simplex” (2009).

Common to all, as to type: functional
The test system of experiment [1] is Daoy. As to the kind of experiment: Cytotoxicity against human DaOY cells by MTT assay. The following applies: read-out: ED50 (the source's name). Background: Tetrazolium dyes change colour on reduction, which living cells bring about.
Experiment [2] relates to MCF7. The experiment is described as follows: Cytotoxicity against human MCF7 cells by MTT assay. The following applies: read-out: ED50 (the source's name).
In experiment [3] the test system is HeLa. As to the kind of experiment: Cytotoxicity against human HeLa cells by MTT assay. The following applies: read-out: ED50 (the source's name).
Experiment [4] has as its system HEp-2. The experiment is described as follows: Cytotoxicity against human Hep2 cells by MTT assay. The following applies: read-out: ED50 (the source's name).
Experiment [5] relates to RAW264.7. The experiment is described as follows: Antiinflammatory activity against LPS-stimulated mouse RAW264.7 cells assessed as reduction in iNOS level at 10 uM relative to control. More on the design: scale not given: the % may be the effect or the level left. The procedure, abridged: (§1)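 Immunoblot measured iNOS and COX-2 protein levels in RAW264.7 macrophages stimulated with LPS and treated at 10 μM. Levels are expressed as a percentage of cells given LPS alone.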

The subject of experiment [6] is RAW264.7. The experiment is described as follows: Antiinflammatory activity against LPS-stimulated mouse RAW264.7 cells assessed as reduction in COX-2 level at 10 uM relative to control. A digest of the protocol:
as §1

Values after ≈ are worked out from the molar mass of the structure shown. Active and inactive are the calls of the source. The calls are words filed in the database; no cut-off is given here.

`C=C1C[C@H]2O[C@H]([C@H]3[C@@H]2[C@](C)(OC(C)=O)CC[C@@H]3C(C)C)[C@](C)(OC(=O)CCC)CC[C@@H]1O` [SIMPLEXIN A]: the EC50 in experiment [1] is 10.4 µg/mL (≈ 23 µM); in experiment [2], 12.1 µg/mL (≈ 26.8 µM); in experiment [3], above 20 µg/mL; in experiment [4] it was 12.1 µg/mL (≈ 26.9 µM). In addition, in experiment [5], the Activity was 15.9%. The outcome in experiment [6] was inactive.

`CCCC(=O)O[C@H]1[C@H](C(C)C)[C@@H]2[C@@H]([C@H]3C[C@](C)(O)[C@@H](OC(C)=O)CC[C@@](C)(OC(=O)CCC)[C@@H]2O3)[C@](C)(O)[C@@H]1OC(C)=O` [SIMPLEXIN C]: the EC50 in experiment [1], in experiment [2], in experiment [3] and in experiment [4] was above 20 µg/mL each time.

For the compound `CC(=O)O[C@H]1CC[C@@](C)(OC(C)=O)[C@@H]2O[C@H](C[C@]1(C)O)[C@@H]1[C@H]2[C@@H](C(C)C)[C@H](O)C[C@@]1(C)OC(C)=O` [SIMPLEXIN I], the EC50 in experiment [1], in experiment [2], in experiment [3] and in experiment [4] was above 20 µg/mL each time.

Consider `CCCC(=O)O[C@H]1[C@H](C(C)C)[C@@H]2[C@@H]([C@H]3C[C@](C)(O)[C@@H](OC(=O)CCC)CC[C@@](C)(OC(=O)CCC)[C@@H]2O3)[C@](C)(O)[C@@H]1OC(C)=O` [SIMPLEXIN D], for which the EC50 in experiment [1] was 15.3 µg/mL (≈ 23.9 µM); in experiment [2] it was 14.5 µg/mL (≈ 22.7 µM); in experiment [3], above 20 µg/mL; in experiment [4], above 20 µg/mL. Further, the Activity in experiment [5] worked out at 37.7%. The outcome in experiment [6] was inactive.

On to `CCCC(=O)O[C@]1(C)CC[C@H](O)[C@@](C)(O)C[C@H]2O[C@@H]1[C@H]1[C@@H]2[C@](C)(OC(C)=O)CC[C@@H]1C(C)C` [SIMPLEXIN B], for which the EC50 in experiment [1], in experiment [2], in experiment [3] and in experiment [4] was above 20 µg/mL each time.

For `CCCC(=O)O[C@]1(C)CC[C@H](OC(C)=O)[C@@](C)(O)C[C@H]2O[C@@H]1[C@@H]1[C@@H](C(C)C)[C@H](O)[C@@H](OC(C)=O)[C@@](C)(O)[C@@H]12` [SIMPLEXIN F], the EC50 in experiment [1], in experiment [2], in experiment [3] and in experiment [4] was above 20 µg/mL in each case.

On to `C=CC(=O)O[C@H]1CC[C@@](C)(OC(=O)CCC)[C@@H]2O[C@H](C[C@]1(C)O)[C@@H]1[C@H]2[C@@H](C(C)C)[C@H](OC(=O)CCC)[C@@H](OC(C)=O)[C@@]1(C)O` [SIMPLEXIN E], for which the EC50 in experiment [1] is 12.8 µg/mL (≈ 20.4 µM); in experiment [2], 7.19 µg/mL (≈ 11.5 µM); in experiment [3] it was 17.4 µg/mL (≈ 27.8 µM); in experiment [4] it was 10.7 µg/mL (≈ 17.2 µM). In addition, the Activity in experiment [5] came out at 4.8%; in experiment [6], 37.7%.
